Measurements as given in publication PMC5045767 (Bioorganic & medicinal chemistry, 2016).
In brackets after ≈: the same amount, converted by molar mass. Entries after “also recorded” stand apart in the source; their conditions may differ. Like-named read-outs stand apart in the source and are kept apart here.

Columns and labels:
MRSA S22 (strain W) = assay: time-kill assay; assay type: cell-based, S. aureus; conditions: 4× MIC, over 24 h
[1] = tested on: S. epidermidis ATCC 35984 (strain AC); assay: membrane disruption, propidium iodide staining; assay type: cell-based; conditions: 1× and 4× MIC
In short: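 Membrane integrity was assessed by propidium iodide uptake, with red-stained cells scored as membrane-compromised. […] Controls: untreated and aminoglycoside-treated cells (negative), and a tobramycin derivative carrying a C14 linear alkyl thioether at the 6″-position (positive).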

E. faecium BM4105-RF = assay: MIC, broth double dilution; assay type: cell-based; conditions: Enterococcus faecium, BM4105RF, strain AF = E. faecium BM4105-RF
[2] = tested on: S. epidermidis ATCC 35984 (strain AC); assay: ROS production, DCFH-DA staining; assay type: cell-based; conditions: 1× and 4× MIC, 1 h at 37 °C
In short: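 Untreated cells served as negative control and 1 mM H2O2 as positive control. Cells were then stained with DCFH-DA (40 μg/mL) and examined by fluorescence microscopy.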

HEK-293 = assay: mammalian cytotoxicity; assay type: cell-based; conditions: for difference between cytotoxic concentration and MIC values: HEK-293 vs MRSA strains, depending on the strain; for cytotoxicity (significant = >20% cell death): up until 10 μg/mL, HEK-293
S. aureus strains = assay: MIC over the panel of S. aureus strains; assay type: cell-based
[3] = MIC broth double-dilution assay with the inoculum size of the time-kill assays; assay type: cell-based; conditions: inoculum 1×10^6 CFU/mL
[4] = tested on: murine red blood cells (mRBCs); assay: hemolytic assay; assay type: cell-based, mouse; conditions: compared to ebselen / among ebsulfur analogues tested
[5] = solubility in liquid Mueller-Hinton medium; assay type: physicochemical
[6] = tested on: S. aureus ATCC 6538 (strain A); assay: reduction of established biofilm; assay type: cell-based; conditions: 1× to […] MIC tested, concentration not given
NorA, efflux pump = conditions: NorA inhibitor; cited from earlier work
S. aureus ATCC 25923 = assay: MIC, broth double dilution; assay type: cell-based; conditions: Staphylococcus aureus, ATCC25923, strain B = S. aureus ATCC 25923
MRSA NRS77 = assay: MIC, broth double dilution; assay type: cell-based, S. aureus; conditions: Staphylococcus aureus, MRSA|NRS77, strain T = MRSA NRS77
[7] = tested on: S. aureus ATCC 6538 (strain A); conditions: 2 μg/mL; cited from earlier work

## O=c1c2ccccc2sn1-c1ccccc1 [2a, 2-phenyl-1,2-benzisothiazol-3(2H)-one]
MRSA S22 (strain W)
  reduction of bacterial load: 1.5 orders of magnitude
[1]
  membrane disruption (PI uptake): no sign of membrane disruption
E. faecium BM4105-RF
  MIC: 2 to 7.8 µg/mL (≈ 8.8 to 34.3 µM)
[2]
  ROS production (DCFH-DA): led to production of ROS

## CC(C)c1ccc(-n2sc3ccccc3c2=O)cc1 [2e]
HEK-293
  difference between cytotoxic concentration and MIC values: up to 40 fold
  cytotoxicity (significant = >20% cell death): did not display any significant cytotoxicity
S. aureus strains
  improvement in MIC values when compared to the parent compound 2a: up to 16 fold

## O=c1c2ccccc2sn1-c1cccc(Br)c1 [2g]
[3]
  MIC values with time-kill inoculum size compared with standard MIC: remained identical

## CC(C)c1cccc(-n2sc3ccccc3c2=O)c1 [2h]
[4]
  hemolytic activity, comparison: less hemolytic when compared to ebselen; also recorded: least hemolytic
HEK-293
  difference between cytotoxic concentration and MIC values: up to 40 fold
  cytotoxicity (significant = >20% cell death): did not display any significant cytotoxicity
[3]
  MIC values with time-kill inoculum size compared with standard MIC: remained identical
E. faecium BM4105-RF
  MIC: 2 to 7.8 µg/mL (≈ 7.42 to 29 µM)
S. aureus strains
  improvement in MIC values when compared to the parent compound 2a: up to 16 fold

## COc1cc(OC)cc(-n2sc3ccccc3c2=O)c1 [2k]
E. faecium BM4105-RF
  MIC: 2 to 7.8 µg/mL (≈ 6.96 to 27.1 µM)

## O=c1c2ccccc2sn1-c1cccc2ccccc12 [2l]
HEK-293
  cytotoxicity (significant = >20% cell death): did not display any significant cytotoxicity

## O=c1c2ccccc2sn1-c1ccccn1 [2m]
[5]
  solubility: soluble enough for biological testing

## CCCCCCn1sc2ccccc2c1=O [3b]
MRSA S22 (strain W)
  reduction of bacterial load: 1.5 orders of magnitude
[1]
  membrane disruption (PI uptake): no sign of membrane disruption
[2]
  ROS production (DCFH-DA): led to production of ROS

## CCCCCCCCn1sc2ccccc2c1=O [3c]
MRSA S22 (strain W)
  reduction of bacterial load: 1.5 orders of magnitude
[4]
  hemolytic activity, comparison: less hemolytic when compared to ebselen
[6]
  biofilm reduction: low to no biofilm reduction
[1]
  membrane disruption (PI uptake): no sign of membrane disruption
[2]
  ROS production (DCFH-DA): led to production of ROS

## O=[N+]([O-])c1ccc2[nH]c(-c3ccccc3)cc2c1 [5-nitro-2-phenyl-(1H)-indole]
NorA, efflux pump
  IC50: < 5 µM

## NCC[C@H](O)C(=O)N[C@@H]1C[C@H](N)[C@@H](O[C@H]2O[C@H](CN)[C@@H](O)[C@H](O)[C@H]2O)[C@H](O)[C@H]1O[C@H]1O[C@H](CO)[C@@H](O)[C@H](N)[C@H]1O [AMK, amikacin, reference compound]
S. aureus ATCC 25923
  MIC: ≤ 0.5 µg/mL
MRSA NRS77
  MIC: ≤ 0.5 µg/mL
[3]
  MIC values with time-kill inoculum size compared with standard MIC: remained identical
E. faecium BM4105-RF
  MIC: ≥ 125 µg/mL

## O=c1c2ccccc2[se]n1-c1ccccc1 [Ebselen, 2-phenyl-1,2-benzisoselenazol-3(2H)-one, reference compound]
[1]
  membrane disruption (PI uptake): no sign of membrane disruption
HEK-293
  cytotoxicity (significant = >20% cell death): very similar
[7]
  biofilm reduction: approximately 60%
[3]
  MIC values with time-kill inoculum size compared with standard MIC: remained identical
[2]
  ROS production (DCFH-DA): led to production of ROS
